Measured values taken from ChEMBL document CHEMBL1156074, “Diazo transfer-click reaction route to new, lipophilic teicoplanin and ristocetin aglycon derivatives with high antibacterial and anti-influenza virus activity: an aggregation and receptor binding study” (J Med Chem, 2009).
In brackets after ≈: the same amount, converted by molar mass. Activity calls are given as the source filed them.

Experiments:
Staphylococcus aureus [1] = experiment: Antibacterial activity against methicillin-sensitive Staphylococcus aureus ATCC 33591 after 18 hrs by broth microdilution method; type: functional; details: ATCC 33591, 18 h
Influenza B virus [2] = experiment: Antiviral activity against Influenza B virus (B/Hong Kong/5/72) assessed as cell viability by cell-based MTS assay; type: functional; details: B/Hong Kong/05/1972
Method in brief: (§1)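 Cell-based influenza assay. The read-out is cell viability by the colorimetric formazan-based MTS assay. EC50 is the concentration giving 50% inhibition of the virus-induced cytopathic effect.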

Influenza A virus [3] = experiment: Antiviral activity against Influenza A virus (A/Puerto Rico/8/34(H1N1)) assessed as inhibition of virus-induced cytopathic effect by cell-based assay; type: functional, organism-based, A/Puerto Rico/8/1934(H1N1)
Method in brief: (§2)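 Virus-induced cytopathic effect is scored visually in infected cell cultures. EC50 is defined as the compound concentration producing 50% inhibition of the CPE. A compound is recorded as not active when there is no inhibition at the highest concentration tested or at a subtoxic concentration.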

Influenza B virus [4] = experiment: Antiviral activity against Influenza B virus (B/Hong Kong/5/72) assessed as inhibition of virus-induced cytopathic effect by cell-based assay; type: functional; details: B/Hong Kong/05/1972; method in brief: as §2
Enterococcus faecalis [5] = experiment: Antibacterial activity against vancomycin and teicoplanin-resistant Enterococcus faecalis 15376 harboring vanA gene after 18 hrs by broth microdilution method; type: functional; details: Enterococcus faecalis, 15376, 18 h
[6] = test system: Staphylococcus epidermidis; experiment: Antibacterial activity against biofilm of Staphylococcus epidermidis ATCC 35984 after 18 hrs by broth microdilution method; type: functional; details: RP62A
[7] = test system: Staphylococcus epidermidis; experiment: Antibacterial activity against Staphylococcus epidermidis after 18 hrs by broth microdilution method; type: functional
H3N2 subtype [8] = experiment: Antiviral activity against Influenza A virus (A/Hong Kong/7/87(H3N2)) assessed as inhibition of virus-induced cytopathic effect by cell-based assay; type: functional, organism-based; details: A/Hong Kong/7/1987(H3N2); method in brief: as §2
Staphylococcus aureus [9] = experiment: Antibacterial activity against methicillin-sensitive Staphylococcus aureus ATCC 29213 after 18 hrs by broth microdilution method; type: functional; details: ATCC 29213, 18 h
Enterococcus faecalis [10] = experiment: Antibacterial activity against vancomycin-resistant and teicoplanin-sensitive Enterococcus faecalis ATCC 51299 harboring vanB gene after 18 hrs by broth microdilution method; type: functional; details: ATCC 51299, 18 h
H3N2 subtype [11] = experiment: Antiviral activity against Influenza A virus (A/Hong Kong/7/87(H3N2)) assessed as cell viability by cell-based MTS assay; type: functional, organism-based; details: A/Hong Kong/7/1987(H3N2); method in brief: as §1
Influenza A virus [12] = experiment: Antiviral activity against Influenza A virus (A/Puerto Rico/8/34(H1N1)) assessed as cell viability by cell-based MTS assay; type: functional, organism-based; details: A/Puerto Rico/8/1934(H1N1); method in brief: as §1
Enterococcus faecalis [13] = experiment: Antibacterial activity against vancomycin and teicoplanin-sensitive Enterococcus faecalis ATCC 29212 after 18 hrs by broth microdilution method; type: functional; details: ATCC 29212, 18 h
Bacillus subtilis [14] = experiment: Antibacterial activity against Bacillus subtilis ATCC 6633 after 18 hrs by broth microdilution method; type: functional; details: ATCC 6633, 18 h
Influenza B virus [15] = experiment: Antiviral activity against Influenza B virus (B/Hong Kong/5/72) assessed as inhibition of virus-induced cytopathic effect at highest concentration by cell-based assay; type: functional; details: B/Hong Kong/05/1972; method in brief: as §2
Influenza B virus [16] = experiment: Antiviral activity against Influenza B virus (B/Hong Kong/5/72) assessed as cell viability at subtoxic concentration by cell-based MTS assay; type: functional; details: B/Hong Kong/05/1972
Bacillus subtilis [17] = experiment: Bactericidal activity against Bacillus subtilis ATCC 6633 after overnight incubation; type: functional
H3N2 subtype [18] = experiment: Antiviral activity against Influenza A virus (A/Hong Kong/7/87(H3N2)) assessed as inhibition of virus-induced cytopathic effect at highest concentration by cell-based assay; type: functional, organism-based; details: A/Hong Kong/7/1987(H3N2); method in brief: as §2
Influenza A virus [19] = experiment: Antiviral activity against Influenza A virus (A/Puerto Rico/8/34(H1N1)) assessed as cell viability at subtoxic concentration by cell-based MTS assay; type: functional, organism-based; details: A/Puerto Rico/8/1934(H1N1)
Enterococcus faecalis [20] = experiment: Bactericidal activity against vancomycin and teicoplanin-resistant Enterococcus faecalis 15376 harboring vanA gene after overnight incubation; type: functional
Enterococcus faecalis [21] = experiment: Bactericidal activity against vancomycin-resistant and teicoplanin-sensitive Enterococcus faecalis ATCC 51299 harboring vanB gene after overnight incubation; type: functional
Enterococcus faecalis [22] = experiment: Bactericidal activity against vancomycin and teicoplanin-sensitive Enterococcus faecalis ATCC 29212 after overnight incubation; type: functional
Staphylococcus aureus [23] = experiment: Bactericidal activity against methicillin-sensitive Staphylococcus aureus ATCC 29213 after overnight incubation; type: functional
[24] = test system: Staphylococcus epidermidis; experiment: Bactericidal activity against biofilm of Staphylococcus epidermidis ATCC 35984 after overnight incubation; type: functional; details: RP62A
Influenza A virus [25] = experiment: Antiviral activity against Influenza A virus (A/Puerto Rico/8/34(H1N1)) assessed as inhibition of virus-induced cytopathic effect at highest concentration by cell-based assay; type: functional, organism-based; details: A/Puerto Rico/8/1934(H1N1); method in brief: as §2
[26] = test system: Staphylococcus epidermidis; experiment: Bactericidal activity against Staphylococcus epidermidis after overnight incubation; type: functional
H3N2 subtype [27] = experiment: Antiviral activity against Influenza A virus (A/Hong Kong/7/87(H3N2)) assessed as cell viability at subtoxic concentration by cell-based MTS assay; type: functional, organism-based; details: A/Hong Kong/7/1987(H3N2)
Staphylococcus aureus [28] = experiment: Bactericidal activity against methicillin-sensitive Staphylococcus aureus ATCC 33591 after overnight incubation; type: functional
Enterococcus = experiment: Antibacterial activity against vancomycin and teicoplanin-resistant Enterococcus harboring vanA resistance gene; type: functional
[29] = Octanol-aqueous buffer partition coefficient, log P at pH 7 by shake-flask method; type: physicochemical
[30] = Influenza A virus, A/Puerto Rico/8/1934(H1N1)

Which results are given for `CCCCCCCCCCOCc1cn([C@H]2C(=O)N[C@H]3C(=O)N[C@H](C(=O)N[C@H]4C(=O)N[C@H]5C(=O)N[C@H](C(=O)N[C@@H](C(=O)OC)c6cc(O)cc(O)c6-c6cc5ccc6O)[C@H](O)c5ccc(cc5)Oc5cc4cc(c5O)Oc4ccc(cc4)[C@H]3O)c3cc(O)c(C)c(c3)Oc3cc2ccc3O)nn1`?
MIC (Staphylococcus aureus [1]): > 256 µg/mL; EC50 (Influenza B virus [2]): 0.2 µM; EC50 (Influenza A virus [3]; [30]): 0.1 µM; EC50 (Influenza B virus [4]): 0.2 µM; MIC (Enterococcus faecalis [5]): > 256 µg/mL; MIC [6]: > 256 µg/mL; MIC [7]: > 256 µg/mL; EC50 (H3N2 subtype [8]): 0.2 µM; MIC (Staphylococcus aureus [9]): > 256 µg/mL; MIC (Enterococcus faecalis [10]): > 256 µg/mL; EC50 (H3N2 subtype [11]): 0.5 µM; EC50 (Influenza A virus [12]): 0.1 µM; MIC (Enterococcus faecalis [13]): > 256 µg/mL; MIC (Bacillus subtilis [14]): > 256 µg/mL

Which results are given for `CC(N)C12CC3CC(CC(C3)C1)C2` (configuration not stated) [RIMANTADINE]?
EC50 (Influenza A virus [3]; [30]): 10 µM; inhibition (Influenza B virus [15]): inactive; EC50 (H3N2 subtype [8]): 0.1 µM; EC50 (H3N2 subtype [11]): 0.2 µM; EC50 (Influenza A virus [12]): 13 µM; inhibition (Influenza B virus [16]): inactive

What does the source list for `COC(=O)[C@@H]1NC(=O)[C@H]2NC(=O)[C@H](NC(=O)[C@@H]3NC(=O)[C@H]4NC(=O)[C@@H](Cc5ccc(c(Cl)c5)Oc5cc3cc(c5O)Oc3ccc(cc3Cl)[C@H]2O)NC(=O)[C@H](N=[N+]=[N-])c2ccc(O)c(c2)Oc2cc(O)cc4c2)c2ccc(O)c(c2)-c2c(O)cc(O)cc21` [METHYL ESTER OF AZIDO TEICOPLANIN AGLYCON]?
MBC (Bacillus subtilis [17]): 4 µg/mL (≈ 3.23 µM); MIC (Staphylococcus aureus [1]): 64 µg/mL (≈ 51.7 µM); inhibition (H3N2 subtype [18]): inactive; MIC (Enterococcus faecalis [5]): 128 µg/mL (≈ 103 µM); MIC [6]: 64 µg/mL (≈ 51.7 µM); MIC [7]: 64 µg/mL (≈ 51.7 µM); inhibition (Influenza A virus [19]): inactive; inhibition (Influenza B virus [15]): inactive; MBC (Enterococcus faecalis [20]): 256 µg/mL (≈ 207 µM); MIC (Staphylococcus aureus [9]): 64 µg/mL (≈ 51.7 µM); MBC (Enterococcus faecalis [21]): 256 µg/mL (≈ 207 µM); MBC (Enterococcus faecalis [22]): 256 µg/mL (≈ 207 µM); MBC (Staphylococcus aureus [23]): 256 µg/mL (≈ 207 µM); MBC [24]: 256 µg/mL (≈ 207 µM); MIC (Enterococcus faecalis [10]): 128 µg/mL (≈ 103 µM); inhibition (Influenza A virus [25]): inactive; MBC [26]: 256 µg/mL (≈ 207 µM); inhibition (Influenza B virus [16]): inactive; MIC (Enterococcus faecalis [13]): 128 µg/mL (≈ 103 µM); inhibition (H3N2 subtype [27]): inactive; MBC (Staphylococcus aureus [28]): 256 µg/mL (≈ 207 µM); MIC (Bacillus subtilis [14]): 2 µg/mL (≈ 1.61 µM)

What does the source list for `NC12CC3CC(CC(C3)C1)C2` [AMANTADINE]?
EC50 (Influenza A virus [3]; [30]): 45 µM; inhibition (Influenza B virus [15]): inactive; EC50 (H3N2 subtype [8]): 0.8 µM; EC50 (H3N2 subtype [11]): 0.4 µM; EC50 (Influenza A virus [12]): 35 µM; inhibition (Influenza B virus [16]): inactive

Which EC50 (Influenza A virus [3]; [30]) does the source give for `COC(=O)[C@H]1NC(=O)[C@H]2NC(=O)[C@H](NC(=O)[C@@H]3NC(=O)[C@H]4NC(=O)[C@H](NC(=O)[C@H](N=[N+]=[N-])c5ccc(O)c(c5)Oc5cc4cc(O)c5C)[C@H](O)c4ccc(cc4)Oc4cc3cc(c4O)Oc3ccc(cc3)[C@H]2O)c2ccc(O)c(c2)-c2c(O)cc(O)cc21` here?
Its EC50 is 9 µM.

And the EC50 (H3N2 subtype [8])?
Its EC50 is 20 µM.

What about the EC50 (H3N2 subtype [11]) of the same compound?
Its EC50 is 9.2 µM.

And the EC50 (Influenza A virus [12])?
The EC50 was 8.8 µM.

With `NC(=O)c1ncn([C@@H]2O[C@H](CO)[C@@H](O)[C@H]2O)n1` [RIBAVIRIN] as the compound, how does the EC50 (Influenza B virus [2]) read?
Its EC50 is 3.6 µM.

And the EC50 (Influenza A virus [3])?
The EC50 was 9 µM.

What about the EC50 (Influenza B virus [4]) of the same compound?
Its EC50 is 9 µM.

What about the EC50 (H3N2 subtype [8]) of the same compound?
Its EC50 is 9 µM.

What about the EC50 (H3N2 subtype [11]) of the same compound?
The EC50 was 6 µM.

What about the EC50 (Influenza A virus [12]) of the same compound?
Its EC50 is 9.7 µM.

Which MIC (Enterococcus) does the source give for `CN[C@H](CC(C)C)C(=O)N[C@H]1C(=O)N[C@@H](CC(N)=O)C(=O)N[C@H]2C(=O)N[C@H]3C(=O)N[C@H](C(=O)N[C@H](C(=O)O)c4cc(O)cc(O)c4-c4cc3ccc4O)[C@H](O[C@H]3C[C@](C)(N)[C@@H](O)[C@H](C)O3)c3ccc(c(Cl)c3)Oc3cc2cc(c3O[C@@H]2O[C@H](CO)[C@@H](O)[C@H](O)[C@H]2O[C@H]2C[C@](C)(NCc3ccc(-c4ccc(Cl)cc4)cc3)[C@@H](O)[C@H](C)O2)Oc2ccc(cc2Cl)[C@H]1O` [ORITAVANCIN] here?
Its MIC is less than 1 µg/mL.

Which inhibition (Influenza B virus [15]) does the source give for `COC(=O)[C@@H]1NC(=O)[C@H]2NC(=O)[C@H](NC(=O)[C@@H]3NC(=O)[C@H]4NC(=O)[C@H](NC(=O)[C@H](N=[N+]=[N-])c5ccc(O)c(c5)Oc5cc4cc(O)c5C)[C@H](O)c4ccc(cc4)Oc4cc3cc(c4O)Oc3ccc(cc3)[C@H]2O)c2ccc(O)c(c2)-c2c(O)cc(O)cc21` here?
Its inhibition is “inactive”.

And the inhibition (Influenza B virus [16])?
Its inhibition is “inactive”.

What about the logD [29] of the same compound?
Its logD is 0.29.
